Measured values as given in ChEMBL document CHEMBL2146441, “2,6-Disubstituted imidazo[2,1-b][1,3,4]thiadiazoles: search for anticancer agents” (2012).

Key:
Format in all cases: functional
NCI-H226 = assay: Cytotoxicity against human NCI-H226 cells assessed as cell growth at 10^-5 M after 48 hrs by SRB assay; conditions: NCI-H226, 48 h, read-out: Activity
RXF 393 = assay: Cytotoxicity against human RXF393 cells assessed as cell growth at 10^-5 M after 48 hrs by SRB assay; conditions: RXF 393, 48 h, read-out: Activity
SF-295 [1] = assay: Growth inhibition of human SF295 cells after 48 hrs by SRB assay; conditions: SF-295, 48 h
Summary of the method: (§1)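 Adherent NCI-60 lines grown in RPMI 1640 with 5% FBS, seeded at 5000–40,000 cells/well, and preincubated 24 h at 37 °C, 5% CO2. Compound, stocked in DMSO, given either once at 10^-5 M or at five 10-fold dilutions for 48 h. Cells fixed with cold TCA (final 10%), stained with 0.4% SRB, and read at 515 nm. GI50 taken as 50% reduction in net protein increase versus time-zero and control plates.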

UACC-62 = assay: Growth inhibition of human UACC62 cells after 48 hrs by SRB assay; conditions: UACC-62, 48 h; summary of the method: as §1
OVCAR-8 = assay: Growth inhibition of human OVCAR8 cells after 48 hrs by SRB assay; conditions: OVCAR-8, 48 h; summary of the method: as §1
[2] = Growth inhibition of human NCI-ADR-RES cells after 48 hrs by SRB assay; summary of the method: as §1
SK-OV-3 = assay: Growth inhibition of human SKOV3 cells after 48 hrs by SRB assay; conditions: SK-OV-3, 48 h; summary of the method: as §1
UO-31 [3] = assay: Growth inhibition of human UO31 cells after 48 hrs by SRB assay; conditions: UO-31, 48 h; summary of the method: as §1
CCRF-CEM = assay: Cytotoxicity against human CCRF-CEM cells assessed as cell growth at 10^-4 M after 48 hrs by SRB assay; conditions: read-out: Activity
Summary of the method: (§2)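 NCI-60 screen: lines kept in RPMI 1640 with 5% FBS, seeded at 5000–40,000 cells/well by doubling time, preincubated 24 h at 37 °C in 5% CO2. Time-zero plates TCA-fixed at drug addition. DMSO stocks diluted in medium, 48 h exposure. Fixation in cold TCA (final 10% adherent, 16% suspension), 0.4% SRB stain, solubilised in 10 mM Tris base, A515. Percent growth computed against control and time-zero.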

A549 = assay: Cytotoxicity against human A549 cells assessed as cell growth at 10^-7 M after 48 hrs by SRB assay; conditions: A549, 48 h, read-out: Activity; summary of the method: as §2
MDA-MB-435 = assay: Cytotoxicity against human MDA-MB-435 cells assessed as cell growth at 10^-7 M after 48 hrs by SRB assay; conditions: MDA-MB-435, 48 h, read-out: Activity
SK-MEL-2 = assay: Cytotoxicity against human SK-MEL-2 cells assessed as cell growth at 10^-7 M after 48 hrs by SRB assay; conditions: SK-MEL-2, 48 h, read-out: Activity
NCI-H522 [4] = assay: Cytotoxicity against human NCI-H522 cells assessed as cell growth at 10^-4 M after 48 hrs by SRB assay; conditions: NCI-H522, 48 h, read-out: Activity
HCT-116 = assay: Cytotoxicity against human HCT116 cells assessed as cell growth at 10^-4 M after 48 hrs by SRB assay; conditions: HCT-116, 48 h, read-out: Activity
Summary of the method: (§3)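 NCI-60 five-dose screen. Cells were grown in RPMI 1640 with 5% FBS and seeded at 5000–40,000 cells/well according to doubling time. They were pre-incubated 24 h at 37 °C in 5% CO₂, and time-zero (Tz) plates were TCA-fixed at drug addition. Five 10-fold dilutions of DMSO stock were applied for 48 h. Read-out was SRB staining, 515 nm absorbance, with percent growth calculated versus Tz and untreated control.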

HT-29 = assay: Cytotoxicity against human HT-29 cells assessed as cell growth at 10^-4 M after 48 hrs by SRB assay; conditions: HT-29, 48 h, read-out: Activity; summary of the method: as §3
SW-620 = assay: Cytotoxicity against human SW620 cells assessed as cell growth at 10^-4 M after 48 hrs by SRB assay; conditions: SW-620, 48 h, read-out: Activity
M14 = assay: Cytotoxicity against human M14 cells assessed as cell growth at 10^-4 M after 48 hrs by SRB assay; conditions: M14, 48 h, read-out: Activity
UACC-257 = assay: Cytotoxicity against human UACC257 cells assessed as cell growth at 10^-4 M after 48 hrs by SRB assay; conditions: UACC-257, 48 h, read-out: Activity
UO-31 [5] = assay: Cytotoxicity against human UO31 cells assessed as cell growth at 10^-4 M after 48 hrs by SRB assay; conditions: UO-31, 48 h, read-out: Activity
MDA-MB-231 [6] = assay: Cytotoxicity against human MDA-MB-231 cells assessed as cell growth at 10^-4 M after 48 hrs by SRB assay; conditions: MDA-MB-231, 48 h, read-out: Activity
MCF7 = assay: Cytotoxicity against human MCF7 cells assessed as cell growth at 10^-8 M after 48 hrs by SRB assay; conditions: MCF7, 48 h, read-out: Activity
T47D = assay: Cytotoxicity against human T47D cells assessed as cell growth at 10^-8 M after 48 hrs by SRB assay; conditions: read-out: Activity
NCI-H322M = assay: Cytotoxicity against human NCI-H322M cells assessed as cell growth at 10^-6 M after 48 hrs by SRB assay; conditions: read-out: Activity
NCI-H460 = assay: Cytotoxicity against human NCI-H460 cells assessed as cell growth at 10^-6 M after 48 hrs by SRB assay; conditions: NCI-H460, 48 h, read-out: Activity
SF-295 [7] = assay: Cytotoxicity against human SF295 cells assessed as cell growth at 10^-6 M after 48 hrs by SRB assay; conditions: SF-295, 48 h, read-out: Activity
PC-3 = assay: Cytotoxicity against human PC3 cells assessed as cell growth at 10^-6 M after 48 hrs by SRB assay; conditions: PC-3, 48 h, read-out: Activity
NCI-H522 [8] = assay: Growth inhibition of human NCI-H522 cells after 48 hrs by SRB assay; conditions: NCI-H522, 48 h; summary of the method: as §1
MDA-MB-231 [9] = assay: Cytotoxicity against human MDA-MB-231 cells assessed as cell growth at 10^-6 M after 48 hrs by SRB assay; conditions: MDA-MB-231, 48 h, read-out: Activity
EKVX = assay: Cytotoxicity against human EKVX cells assessed as cell growth at 10^-5 M after 48 hrs by SRB assay; conditions: read-out: Activity; summary of the method: as §2
HOP-92 = assay: Cytotoxicity against human HOP92 cells assessed as cell growth at 10^-5 M after 48 hrs by SRB assay; conditions: HOP-92, 48 h, read-out: Activity; summary of the method: as §3
[10] = read-out: LC50 (the source's name)

Work on `COc1ccc(-c2nn3cc(-c4ccc(O)cc4O)nc3s2)cc1` yielded a growth at 10 µM (NCI-H226) of -11%, a growth at 10 µM (RXF 393) of -83% and a GI50 (SF-295 [1]) of 2.16 µM. It also gave a TGI (SF-295 [1]) of 15.1 µM, a CC50 (SF-295 [1]; [10]) greater than 100 µM and a GI50 (UACC-62) of 3.47 µM. The TGI (UACC-62) was 17.7 µM, the CC50 (UACC-62; [10]) was 59.4 µM and the GI50 (OVCAR-8) was 2.63 µM. It also gave a TGI (OVCAR-8) greater than 100 µM, a CC50 (OVCAR-8; [10]) greater than 100 µM and a GI50 [2] of 2.94 µM. It also gave an LC50 [2] greater than 100 µM, a TGI [2] of 44.9 µM and a GI50 (SK-OV-3) of 1.7 µM. For the same molecule, the TGI (SK-OV-3) was 3.62 µM, the CC50 (SK-OV-3; [10]) was 7.72 µM and the GI50 (UO-31 [3]) was 1.44 µM. It also gave an LC50 (UO-31 [3]) greater than 100 µM, a TGI (UO-31 [3]) of 3.97 µM and a growth at 100 µM (CCRF-CEM) of 8%. The growth at 0.1 µM (A549) was 99%, the growth at 0.1 µM (MDA-MB-435) was 91% and the growth at 0.1 µM (SK-MEL-2) was 96%. For the same molecule, the growth at 100 µM (NCI-H522 [4]) was -23%, the growth at 100 µM (HCT-116) was -55% and the growth at 100 µM (HT-29) was -20%. The growth at 100 µM (SW-620) was 6%, the growth at 100 µM (M14) was -49% and the growth at 100 µM (UACC-257) was -5%. It also gave a growth at 100 µM (UO-31 [5]) of -10%, a growth at 100 µM (MDA-MB-231 [6]) of -19% and a growth at 0.01 µM (MCF7) of 92%. It also gave a growth at 0.01 µM (T47D) of 104%, a growth at 1 µM (NCI-H322M) of 77% and a growth at 1 µM (NCI-H460) of 75%. It also gave a growth at 1 µM (SF-295 [7]) of 74%, a growth at 1 µM (PC-3) of 65% and a GI50 (NCI-H522 [8]) of 1.88 µM. It also gave a TGI (NCI-H522 [8]) of 11.2 µM, a CC50 (NCI-H522 [8]; [10]) greater than 100 µM and a growth at 1 µM (MDA-MB-231 [9]) of 66%. The growth at 10 µM (EKVX) was 15% and the growth at 10 µM (HOP-92) was -33%.
